Assay outcomes: PubChem, several laboratories
NF-kB expr up: compounds increasing NF-kB expression in human neuronal cells. NF-kB reporter expression; hits give high values. fold change at 12.5 µM. 190,000 compounds, 1.6% hits. AID 1239; in the data active = fold change above about 3.3
FLuc inhib CS: inhibits firefly luciferase, flagging false hits in luciferase inhibition screens. inhibition, % at 10 µM. AID 1006. P08659. ATPLite firefly luciferase biochemical luminescence, 10 min. 200,000 compounds, 1.5% hits;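 active = inhibition above about 50% when tested at 10 µM, limit read from the data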
Target sequence (P08659 whole entry, looked up): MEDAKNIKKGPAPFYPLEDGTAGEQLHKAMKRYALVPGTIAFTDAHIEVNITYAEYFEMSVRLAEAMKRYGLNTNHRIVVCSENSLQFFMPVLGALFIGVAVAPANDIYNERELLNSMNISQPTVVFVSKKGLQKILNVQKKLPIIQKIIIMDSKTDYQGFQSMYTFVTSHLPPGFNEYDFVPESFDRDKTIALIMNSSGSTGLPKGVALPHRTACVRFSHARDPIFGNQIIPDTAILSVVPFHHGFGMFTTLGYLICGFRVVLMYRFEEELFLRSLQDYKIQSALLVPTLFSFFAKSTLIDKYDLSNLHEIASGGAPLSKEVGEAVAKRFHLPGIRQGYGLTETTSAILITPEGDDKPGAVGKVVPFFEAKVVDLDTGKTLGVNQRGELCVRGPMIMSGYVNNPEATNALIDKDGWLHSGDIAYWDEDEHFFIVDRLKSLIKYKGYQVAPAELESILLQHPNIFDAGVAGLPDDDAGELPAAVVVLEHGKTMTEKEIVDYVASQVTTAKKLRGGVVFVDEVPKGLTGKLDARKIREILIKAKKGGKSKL
APP 5'UTR act: APP 5'UTR luciferase reporter activation. 190,000 compounds, 1% hits. SH-SY5Y APP 5'UTR luciferase reporter, luminescence; zero percent = DMSO vehicle wells. AID 1276. activation, % at 2 µM;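 active = activation above a set limit, based on mean plus 3 SD of controls, cut at about 140% in these data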
FLuc stim CS: affects firefly luciferase, flagging false hits in luciferase stimulation screens | P08659 | ATPlite luciferase biochemical, luminescence, 10 min; 0 = ATP-free wells, 1 = DMSO control | activation factor at 10 µM | 200,000 tested, under 10 active | AID 1027;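 active = luciferase activation factor, scaled between plate controls, of at least 2 with compound at 10 µM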
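assay system = Luciferase/luciferin detection reagent, cell-free biochemical luciferase assay | also added = ATP substrate | times = 10 min post-reagent at room temperature | measured by = luminescence from luciferase reaction | measure = luciferase activation, seen as luminescence increase over controls | benchmarks = low control with PBS replacing ATP, high control enzyme plus ATP without compound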
STAT1 activator: increases IFN-gamma driven STAT1 reporter signal; activation (% of control), % at 5.5 µM; 200,000 compounds, 2.6% hits; NIH 3T3 STAT1-luciferase reporter, luminescence; 100% = IFN-gamma alone, no compound;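 active = activation above the screen-wide mean activation plus 3 SD, cut at about 130% in these data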;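 also: raw ratio to IFN-gamma control signal so 100% means no change and 0% no light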
* = called active by the depositor; nt = no result given. The list is not random: actives were taken first. Their share in the collection is about 4.3%.

SMILES | NF-kB expr up | FLuc inhib CS | APP 5'UTR act | FLuc stim CS | STAT1 activator
O=C(O)COn1c(-c2ccc(Cl)cc2)nc2ccc(Cl)cc21 | 1.8 | 27 | 21 | 0.7 | 113
Cc1ccc2nc(-c3ccc(SCC(=O)Nc4nc(C)cs4)nc3)[nH]c2c1 | 1.6 | 28 | 149* | 0.7 | 146*
CCCC(=O)c1ccc(N2CCCCCC2)c(F)c1 | 2.1 | 16 | 8 | 0.8 | 114
COc1ccccc1CN1C(=O)c2ccccc2C1C(=O)NC1CCC(C)CC1 (stereo not drawn) | 1.1 | 0 | 13 | 1 | 90
COc1ccc(-c2cc(-c3ccc(OC)cc3)nc(-c3ccc4c(c3)NC(=O)CO4)c2)cc1 | 1.1 | -3 | -8 | 1 | 93
O=C(COc1ccccc1)Nc1ccc(-c2nnc(-c3ccco3)o2)cc1 | 1.8 | -1 | 31 | 1 | 125
O=C(c1ccccc1F)N1CCN(c2ccc([N+](=O)[O-])c(N3CCOCC3)c2)CC1 | 0.97 | 90* | -10 | 0.1 | 104
Cc1cc2c(nc1C)CCCN2C[C@@H](C)O/N=C1/[C@H]2CCn3c(=O)n(-c4ccccc4)c(=O)n3[C@H]2[C@H](O)[C@@H]2O[C@H]12 | 3.4* | -6 | -11 | 1.1 | 100
O=C(O)c1ccc(/C=C/c2ccc3cccc(O)c3n2)cc1 | 3.2 | 15 | 89 | 0.9 | 96
COc1ccccc1N/N=C(\C#N)C(=N)N1CCOCC1 | 1.1 | 0 | 1 | 1 | 103
Cc1cc(OCc2ccc(C(=O)NN=C3CCCC3)cc2)ccc1Cl | 1.3 | -5 | -20 | 1 | 130*
COc1ccc(Br)cc1/C=N/Nc1cccc(C(=O)O)c1 | 1.8 | -3 | 18 | 1 | 108
CCOC(=O)N1CCN(Cc2nc(N)nc(Nc3ccc(C)cc3C)n2)CC1 | 1.2 | -12 | -2 | 1.1 | 96
Cc1snc2sc(C(=O)c3ccc(Br)cc3)c(N)c12 | 1.3 | 0 | 3 | 1 | 135*
CCCC[n+]1c(-c2ccc(Cl)cc2Cl)csc1Nc1ccccc1 | 0.66 | -3 | -2 | 1 | 102
CCC(=O)Nc1cccc(-c2nnc(SCC(=O)NCc3ccco3)n2C)c1 | 1.3 | -8 | -1 | 1.1 | 107
NC(=O)CSc1nnc(-c2ccc3c(c2)OCO3)o1 | 2.4 | 22 | 94 | 0.8 | 113
Cc1cccc(NC(=O)Nc2ccc3c(c2)N(C)C(=O)CS3)n1 | 1.6 | 8 | 22 | 0.9 | 120
O=C1/C(=C/c2cccs2)Sc2ccccc21 | 1.6 | 68* | 32 | 0.3 | 98
Cc1ccc(NC(=O)OC(C)CNC(=O)Oc2cccc(C)c2)cc1 (stereo not drawn) | 1.7 | 5 | 45 | 1 | 140*
COc1ccccc1C(=O)NNC(=O)c1cccc(Cl)c1 | 3.6* | 38 | 142* | 0.6 | 127
CCOC(=O)c1ccccc1NC1CC(=O)N(c2ccccc2C)C1=O (stereo not drawn) | 1.1 | -11 | -7 | 1.1 | 103
Cc1ccc(C)c(S(=O)(=O)NC(C)C(=O)Nc2ccc(-c3nc4ccccc4s3)cc2)c1 (stereo not drawn) | 1.1 | 2 | 55 | 1 | 131*
COc1cc(/C=N/NC(=S)N/N=C/c2cc(OC)c(OC)c(OC)c2)cc(OC)c1OC | 1.2 | 68* | -1 | 0.3 | 112
c1ccc(COc2ccc(-c3csnn3)cc2)cc1 | 3.2 | 17 | 24 | 0.8 | 136*
SMILES | NF-kB expr up | FLuc inhib CS | APP 5'UTR act | FLuc stim CS | STAT1 activator
COC(=O)c1ccc(NC(=O)c2ccc(CN3CCOCC3)cc2)cc1 | 1.1 | -7 | -4 | 1.1 | 100
COCCNC(=O)c1cc(-c2ccc3c(c2)OCO3)on1 | 2.6 | 56* | 33 | 0.4 | 96
Cc1cc(C(=O)CSc2nnnn2C)c(C)n1-c1ccc2c(c1)OCCO2 | 2.2 | 0 | 33 | 1 | 138*
Cc1ccccc1-n1c(C)cc(/C=N/NC(=O)c2ccncc2)c1C | 1.5 | 55* | 18 | 0.4 | 110
CC(C(=O)NCCC1=CCCCC1)c1ccc([N+](=O)[O-])cc1 (stereo not drawn) | 1.2 | -7 | 8 | 1.1 | 99
CCc1ccc(Nc2nnc(SCC(=O)NCCN3C(=O)CSC3=O)s2)cc1 | 1.7 | 84* | nt | 0.2 | 116
Cc1cccnc1Nc1nc(-c2ccc(O)c(O)c2)cs1 | 3.6* | 3 | 39 | 1 | 130*
Cc1ccc(NC(=O)C(=O)NCc2ccc(/C=N/NC(=O)c3c(C)nc4ccccn34)o2)cc1 | 1.2 | 73* | 6 | 0.3 | 108
CC(C)(C)c1ccc(/C=N/Nc2cccc(C(=O)O)c2)cc1 | 6.9* | 48 | 85 | 0.5 | 66
O=C(N/N=C1\C/C(=N\NC(=O)c2ccncc2)c2ccccc21)c1ccncc1 | 1.1 | 69* | 18 | 0.3 | 84
O=C(Nc1ccc(N2CCN(C(=O)c3ccccc3)CC2)c(Cl)c1)c1ccco1 | 0.56 | -5 | -2 | 1.1 | 94
CN(C)c1ccc(C(=O)/C=C/c2ccccc2)cc1 | 4.9* | 78* | 140* | 0.2 | 138*
NC(=O)c1ccccc1NC(=O)/C=C/c1cccc(Cl)c1 | 1.6 | 56* | 91 | 0.4 | 131*
Cc1ccc(NC(=O)Nc2cc(C)on2)cc1 | 1.9 | 23 | 67 | 0.8 | 130*
Cc1sc(NC(=O)c2ccc(Br)s2)c(C(N)=O)c1C | 5.2* | 32 | 108 | 0.7 | 146*
Cc1cc(C(=O)N/N=C/c2cccc([N+](=O)[O-])c2)c(C)n1-c1ccccc1 | 1.2 | 38 | 36 | 0.6 | 132*
CC(C)COc1ccc(/C=C2/Sc3ccccc3C2=O)cc1 | 1.1 | 57* | -1 | 0.4 | 97
CCCN(C(=O)c1ccco1)c1nnc(-c2cccc(C)c2)s1 | 1.7 | 4 | 48 | 1 | 99
CCCn1c(=N)n(CCOCCOCCn2c(=N)n(CCC)c3ccccc32)c2ccccc21 | nt | nt | 14 | nt | 96
COc1ccc(OCC(=O)N/N=C2\CCc3ccccc32)cc1 | 1.3 | 20 | 4 | 0.8 | 102
CN(C)S(=O)(=O)c1ccc(NC(=O)c2ccccn2)cc1 | 2.8 | 35 | 84 | 0.7 | 118
O=C(Oc1ccc2ccccc2c1Br)N1CCCCCC1 | 2.4 | 47 | 172* | 0.5 | 135*
O=C1c2ccccc2C(=O)N1n1cccc1 | 1.1 | -6 | -12 | 1.1 | 101
COc1ccc(-c2c3c(=O)n(C)c(=O)n(C)c3cn2-c2cc(OC)ccc2OC)cc1 | 0.96 | -7 | 3 | 1.1 | 105
CC(=O)Oc1ccc(-c2nc(-c3cccnc3)no2)cc1 | 2.9 | 60* | nt | 0.4 | 118
Cc1cccc(/C=C/c2nc3ccccc3c(=O)n2Cc2ccccc2)c1 | 0.86 | -6 | -5 | 1.1 | 99
CC12CCC(C/C1=N/NC(=O)Nc1ccccc1)C2(C)C (stereo not drawn) | 1.5 | 7 | 12 | 0.9 | 103
Cc1ccsc1/C=N/NC(=O)Cn1cnc2ccccc21 | 1.1 | -5 | -9 | 1.1 | 106
COc1ccc(-c2nc3ccccc3n2OCC(=O)O)cc1 | 1.9 | 72* | 48 | 0.3 | 108
